Results on one compound are retold here after ChEMBL document CHEMBL4373672, “A small molecule drug conjugate (SMDC) of DUPA and a duocarmycin built on the solid phase” (Medchemcomm, 2019).

Assay [1] concerns DNA. Put plainly: DNA alkylating activity in human LNCAP cells exhibiting increased cathepsin B activity and overexpressing GCPII assessed as reduction in cell viability incubated for 72 hrs by MTS assay. In kind it is functional, cell-based. In short, it runs like this:
(§1)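 Cell lines from ECACC, grown in supplier-recommended media with 10% foetal calf serum and 2 mM L-glutamine, kept at 1-9 x 10^5 cells/mL, 37 °C, 5% CO2. Seeded at 3 x 10^4 cells/100 μL and exposed in triplicate to compound at 100 μM down to 0.00001 μM (10-fold steps) for 72 h; final DMSO 1%. Stocks in DMSO made fresh each day. Doxorubicin hydrochloride (10 μM) served as the 100% inhibition value. MTS reagent added for 3 h, absorbance read at 490 nm. Three independent runs on different passages; IC50 from curve fit.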
In general terms: Formazan colour is commonly taken as a measure of viable cells.

Assay [2] deals with DNA. Kind of assay: DNA alkylating activity in GCPII negative human PC3 cells exhibiting increased cathepsin B activity assessed as reduction in cell viability incubated for 72 hrs by MTS assay. As to conditions: PC-3, 72 h. Format: functional. In short, it runs like this: as §1
The subject of assay [3] is DNA. Put plainly: DNA alkylating activity in human NCI-H292 cells exhibiting increased cathepsin B activity and overexpressing GCPII assessed as reduction in cell viability incubated for 72 hrs by MTS assay. In kind it is functional, cell-based. The conditions noted are these: NCI-H292, 72 h. The essentials:
as §1

Assay [4] concerns DNA. Put plainly: DNA alkylating activity in human A549 cells exhibiting increased cathepsin B activity and overexpressing GCPII assessed as reduction in cell viability incubated for 72 hrs by MTS assay. Format: functional, cell-based. The conditions noted are these: A549, 72 h. The essentials:
as §1

The test system of assay [5] is DNA. Put plainly: DNA alkylating activity in human MCF7 cells exhibiting increased cathepsin B activity and overexpressing GCPII assessed as reduction in cell viability incubated for 72 hrs by MTS assay. In kind it is functional, cell-based. The conditions noted are these: MCF7, 72 h. In short, it runs like this:
as §1

Assay [6] has as its system DNA. Kind of assay: DNA alkylating activity in human SKBR3 cells exhibiting increased cathepsin B activity and reduced GCPII expression assessed as reduction in cell viability incubated for 72 hrs by MTS assay. Format: functional, cell-based. The conditions noted are these: SK-BR-3, 72 h. The essentials: as §1
Assay [7] concerns DNA. Kind of assay: DNA alkylating activity in human SK-MEL-28 cells exhibiting increased cathepsin B activity and overexpressing GCPII assessed as reduction in cell viability incubated for 72 hrs by MTS assay. In kind it is functional, cell-based. As to conditions: SK-MEL-28, 72 h. In short, it runs like this: as §1
Assay [8] relates to DNA. Put plainly: DNA alkylating activity in human GCPII negative 16HBE14o cells deficient of cathepsin B activity assessed as reduction in cell viability incubated for 72 hrs by MTS assay. Format: functional. In short, it runs like this:
as §1

The subject of assay [9] is DNA. Put plainly: DNA alkylating activity in GCPII negative human PC3 cells exhibiting increased cathepsin B activity assessed as reduction in cell viability incubated with GCPII binder 2-PMPA for 1 hr followed by incubation with compound for 48 hrs by MTS assay. Format: functional. As to conditions: PC-3. The essentials: (§2)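 Pre-treatment of cells (3 x 10^4/100 μL) with 10 μM 2-PMPA for 1 h. Compound in DMSO was then added in triplicate at 100 μM to 0.0001 μM (10-fold steps), 48 h at 37 °C, 5% CO2; final DMSO 1%. Doxorubicin hydrochloride defined 100% inhibition. MTS reagent for 3 h, absorbance at 490 nm. Three independent runs on different passages.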

For assay [10], the system named is DNA. Kind of assay: DNA alkylating activity in human LNCAP cells exhibiting increased cathepsin B activity and overexpressing GCPII assessed as reduction in cell viability incubated with GCPII binder 2-PMPA for 1 hr followed by incubation with compound for 48 hrs by MTS assay. Format: functional, cell-based. In short, it runs like this:
as §2

SMILES strings stand for the structures.

In the case of `NC(=O)c1cc2c3c(cc(O)c2[nH]1)N(C(=O)c1ccc(N)cc1)CC3CCl` (stereo not given), the IC50 – broadly, the midpoint of a concentration-inhibition curve – was 15.7 nM in the assay on DNA [1]; 4.7 nM in the assay with DNA [2]; 7.3 nM in the assay on DNA [3]; 36.6 nM in the assay on DNA [4]; 181 nM in the assay on DNA [5]; 2.3 nM in the assay with DNA [6]. Moreover, the half-maximal inhibitory concentration (IC50) in the assay on DNA [7] turned out to be 22.5 nM; with DNA [8], 85.4 nM; with DNA [9], 6.1 nM; in the assay with DNA [10], 25.5 nM.
